Activity calls are given as the source filed them. The calls are words filed in the database; no cut-off is given here.
How the values were obtained:
[1] = (§1) Inhibition of chymotrypsin like activity of rabbit 20S proteasome using Suc-LLVY-AMC as substrate after 45 mins; parameters: species or system Oryctolagus cuniculus
Outline: (§2)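 Rabbit 20S proteasome (0.3 nM final) incubated with Suc-LLVY-AMC ([…] final) at 37 °C for 45 min in pH 7.5 buffer of 20 mM Tris, 1 mM DTT, 10% glycerol. Chymotrypsin-like activity was followed as substrate hydrolysis (AMC release), with and without test compound. Inhibition was taken relative to the no-compound control.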

[2] = organism: Oryctolagus cuniculus; assay: Inhibition of chymotrypsin like activity of rabbit 20S proteasome using Suc-LLVY-AMC as substrate at 100 uM after 45 mins relative to control; outline: as §2
[3] = organism: Oryctolagus cuniculus; assay: as §1; outline: as §2

Q: For `COC(=O)[C@H](Cc1ccccc1)NC(=O)CCNNC(=O)[C@H](CCCCN)NC(=O)Cc1cc(OC)ccc1OC`, which IC50 [1] is on record?
A: Its IC50 is 8.8 µM.

Q: For `COC(=O)[C@H](Cc1ccccc1)NC(=O)CC(NNC(=O)[C@H](CC(N)=O)NC(=O)OC(C)(C)C)C(F)(F)F` (some centres undefined), which inhibition [2] is on record?
A: The inhibition was 30%.

Q: For `COC(=O)C(Cc1ccccc1)NC(=O)CCNNC(=O)C(CCCCNC(=O)OCc1ccccc1)NC(=O)Cc1cccc(Oc2ccccc2)c1` (centres undefined), which IC50 [1] is on record?
A: Its IC50 is 2.8 µM.

Q: For `COc1cc(CNC(=O)CC(NNC(=O)[C@H](CC(N)=O)NC(=O)OC(C)(C)C)C(F)(F)F)cc(OC)c1OC` (some centres undefined), which inhibition [3] is on record?
A: The inhibition was “inactive”.

Q: With `COC(=O)C(Cc1ccccc1)NC(=O)CCNNC(=O)C(N)CCCCNC(=O)OCc1ccccc1` (centres undefined) as the compound, how does the IC50 [1] read?
A: The IC50 was 18.2 µM.

Q: With `COc1cc(CNC(=O)CCNNC(=O)C(CCCCNC(=O)OC(C)(C)C)NC(=O)Cc2cccc(Oc3ccccc3)c2)cc(OC)c1OC` (centres undefined) as the compound, how does the IC50 [1] read?
A: The IC50 was 4.7 µM.

Q: With `COC(=O)[C@H](Cc1ccccc1)NC(=O)CNNC(=O)C(CCCCNC(=O)OCc1ccccc1)NC(=O)Cc1cccc(Oc2ccccc2)c1` (some centres undefined) as the compound, how does the IC50 [1] read?
A: The IC50 was 1.1 µM.

Q: For `COC(=O)[C@H](Cc1ccccc1)NC(=O)CC(NNC(=O)[C@H](CCCCN)NC(=O)Cc1cc(OC)ccc1OC)C(F)(F)F` (some centres undefined), which IC50 [1] is on record?
A: Its IC50 is 5.9 µM.

Q: For `COc1cc(CNC(=O)CC(NNC(=O)[C@H](CCCCNC(=O)OCc2ccccc2)NC(=O)OC(C)(C)C)C(F)(F)F)cc(OC)c1OC` (some centres undefined), which inhibition [2] is on record?
A: The inhibition was 35%.

Q: For `COc1ccc(C[C@H](NC(=O)Cc2cccc(Oc3ccccc3)c2)C(=O)NNC(=O)CC(NNC(=O)OCc2ccccc2)C(F)(F)F)cc1OC` (some centres undefined), which inhibition [3] is on record?
A: The inhibition was “inactive”.

Q: With `COC(=O)[C@H](Cc1ccccc1)NC(=O)CNNC(=O)C(CCCCNC(=O)OCc1ccccc1)NC(=O)Cc1cc(OC)ccc1OC` (some centres undefined) as the compound, how does the IC50 [1] read?
A: Its IC50 is 7.1 µM.

Q: With `COC(=O)C(Cc1ccccc1)NC(=O)CCNNC(=O)C(CCCCNC(=O)OCc1ccccc1)NC(=O)OC(C)(C)C` (centres undefined) as the compound, how does the IC50 [1] read?
A: The IC50 was 48.5 µM.

Q: With `COc1cc(CNC(=O)CCNNC(=O)C(CCCCN)NC(=O)Cc2cccc(Oc3ccccc3)c2)cc(OC)c1OC` (centres undefined) as the compound, how does the IC50 [1] read?
A: Its IC50 is 3.3 µM.

Q: For `COc1cc(CNC(=O)CCNNC(=O)[C@H](CCCCNC(=O)OC(C)(C)C)NC(=O)OCC2c3ccccc3-c3ccccc32)cc(OC)c1OC`, which IC50 [1] is on record?
A: The IC50 was 6 µM.

Q: With `COc1ccc(C[C@H](NC(=O)OCC2c3ccccc3-c3ccccc32)C(=O)NNC(=O)CC(NNC(=O)OCc2ccccc2)C(F)(F)F)cc1OC` (some centres undefined) as the compound, how does the fold change (FC) [2] read?
A: The fold change (FC) was 3.6.

Q: With `COc1ccc(OC)c(CC(=O)N[C@@H](CCCCNC(=O)OCc2ccccc2)C(=O)NNC(CC(=O)NCc2cc(OC)c(OC)c(OC)c2)C(F)(F)F)c1` (some centres undefined) as the compound, how does the inhibition [3] read?
A: Its inhibition is “inactive”.

Q: Which inhibition [3] does the source give for `COc1ccc(C[C@H](NC(=O)OCC2c3ccccc3-c3ccccc32)C(=O)NNC(=O)CC(NNC(=O)OC(C)(C)C)C(F)(F)F)cc1OC` (some centres undefined) here?
A: Its inhibition is “inactive”.

Q: Which IC50 [1] does the source give for `COC(=O)[C@H](Cc1ccccc1)NC(=O)CNNC(=O)C(CCCCNC(=O)OCc1ccccc1)NC(=O)OC(C)(C)C` (some centres undefined) here?
A: Its IC50 is 11.8 µM.

Q: For `COC(=O)[C@H](Cc1ccccc1)NC(=O)CC(NNC(=O)[C@H](CCCCNC(=O)OCc1ccccc1)NC(=O)Cc1cc(OC)ccc1OC)C(F)(F)F` (some centres undefined), which inhibition [2] is on record?
A: Its inhibition is 30%.

Q: For `COc1ccc(C[C@H](NC(=O)Cc2cccc(Oc3ccccc3)c2)C(=O)NNC(=O)CC(NNC(=O)OC(C)(C)C)C(F)(F)F)cc1OC` (some centres undefined), which inhibition [3] is on record?
A: The inhibition was “inactive”.

Q: For `COC(=O)[C@H](Cc1ccccc1)NC(=O)CC(NNC(=O)[C@H](CCCCN)NC(=O)Cc1cccc(Oc2ccccc2)c1)C(F)(F)F` (single isomer, unassigned; diastereomer 2), which IC50 [1] is on record?
A: The IC50 was 5.9 µM.

Q: For `COC(=O)[C@H](Cc1ccccc1)NC(=O)CNNC(=O)C(CCCCN)NC(=O)Cc1cccc(Oc2ccccc2)c1` (some centres undefined), which IC50 [1] is on record?
A: The IC50 was 0.7 µM.

Q: For `COc1cc(CNC(=O)CC(NNC(=O)[C@@H](N)CCCCNC(=O)OCc2ccccc2)C(F)(F)F)cc(OC)c1OC` (some centres undefined), which IC50 [1] is on record?
A: The IC50 was 10.1 µM.

Q: With `COC(=O)[C@H](Cc1ccccc1)NC(=O)CNNC(=O)C(CCCCN)NC(=O)Cc1cc(OC)ccc1OC` (some centres undefined) as the compound, how does the IC50 [1] read?
A: Its IC50 is 1 µM.

Q: Which inhibition [3] does the source give for `COC(=O)[C@H](Cc1ccccc1)NC(=O)CC(NNC(=O)Cc1cc(OC)ccc1OC)C(F)(F)F` (some centres undefined) here?
A: Its inhibition is “inactive”.

Q: Which inhibition [3] does the source give for `COc1ccc(C[C@H](N)C(=O)NNC(=O)CC(NNC(=O)OCc2ccccc2)C(F)(F)F)cc1OC` (some centres undefined) here?
A: Its inhibition is “inactive”.

Q: For `COC(=O)C(Cc1ccccc1)NC(=O)CCNNC(=O)C(CCCCN)NC(=O)Cc1cccc(Oc2ccccc2)c1` (centres undefined), which IC50 [1] is on record?
A: The IC50 was 1.4 µM.

Q: Which IC50 [1] does the source give for `COc1ccc(OC)c(CC(=O)N[C@@H](CCCCN)C(=O)NNC(CC(=O)NCc2cc(OC)c(OC)c(OC)c2)C(F)(F)F)c1` (some centres undefined) here?
A: The IC50 was 97 µM.

Q: With `COC(=O)[C@H](Cc1ccccc1)NC(=O)CCNNC(=O)[C@H](CCCCNC(=O)OCc1ccccc1)NC(=O)Cc1cc(OC)ccc1OC` as the compound, how does the IC50 [1] read?
A: The IC50 was 3.6 µM.

Q: For `COc1ccc(OC)c(CC(=O)NC(CCCCNC(=O)OC(C)(C)C)C(=O)NNCCC(=O)NCc2cc(OC)c(OC)c(OC)c2)c1` (centres undefined), which IC50 [1] is on record?
A: The IC50 was 31.4 µM.

Q: For `COc1ccc(OC)c(CC(=O)NC(CCCCN)C(=O)NNCCC(=O)NCc2cc(OC)c(OC)c(OC)c2)c1` (centres undefined), which IC50 [1] is on record?
A: Its IC50 is 11.8 µM.

Q: Which IC50 [1] does the source give for `COC(=O)[C@H](Cc1ccccc1)NC(=O)CC(NNC(=O)[C@H](CCCCN)NC(=O)Cc1cccc(Oc2ccccc2)c1)C(F)(F)F` (single isomer, unassigned; diastereomer 1) here?
A: Its IC50 is 8.4 µM.

Q: For `COc1cc(CNC(=O)CC(NNC(=O)[C@H](CCCCN)NC(=O)Cc2cccc(Oc3ccccc3)c2)C(F)(F)F)cc(OC)c1OC` (some centres undefined), which IC50 [1] is on record?
A: The IC50 was 6.2 µM.

Q: For `COC(=O)[C@H](Cc1ccccc1)NC(=O)CC(NNC(=O)[C@H](CC(N)=O)NC(=O)Cc1cc(OC)ccc1OC)C(F)(F)F` (some centres undefined), which inhibition [3] is on record?
A: Its inhibition is “inactive”.
